Measurements published in BindingDB's records for doi:10.1021/jm901449m (Progen Pharmaceuticals, 2010).

Key:
[1] = biological target: T1, Heparanase (Homo sapiens, UniProt Q9Y251); experiment: Inhibition of human recombinant heparanase
T1 sequence (Q9Y251 whole entry): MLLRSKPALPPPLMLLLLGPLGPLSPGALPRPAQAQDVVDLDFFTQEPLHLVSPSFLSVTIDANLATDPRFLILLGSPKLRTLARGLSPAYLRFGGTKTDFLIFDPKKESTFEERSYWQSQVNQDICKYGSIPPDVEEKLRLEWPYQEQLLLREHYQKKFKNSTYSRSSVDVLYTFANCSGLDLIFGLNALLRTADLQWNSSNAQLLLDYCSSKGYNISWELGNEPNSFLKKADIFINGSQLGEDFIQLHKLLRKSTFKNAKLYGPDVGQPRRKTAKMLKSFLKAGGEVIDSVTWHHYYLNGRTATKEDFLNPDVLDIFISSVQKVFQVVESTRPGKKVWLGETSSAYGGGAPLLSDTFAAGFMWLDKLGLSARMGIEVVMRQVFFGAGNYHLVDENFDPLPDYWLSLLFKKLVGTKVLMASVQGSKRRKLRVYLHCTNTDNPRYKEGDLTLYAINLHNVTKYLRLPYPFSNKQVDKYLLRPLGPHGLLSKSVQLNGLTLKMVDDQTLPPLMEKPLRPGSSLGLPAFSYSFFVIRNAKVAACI
Procedure, shortened: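 Recombinant human heparanase assayed by ultrafiltration with 3H-labelled heparan sulfate as substrate (Km = 1.64 μM). Ki values with standard error were derived from inhibition response curves.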

[2] = biological target: T2, Vascular endothelial growth factor A (Homo sapiens, UniProt P15692); experiment: Binding affinity to VEGF by surface plasmon-based solution affinity assay
T2 sequence (P15692 whole entry): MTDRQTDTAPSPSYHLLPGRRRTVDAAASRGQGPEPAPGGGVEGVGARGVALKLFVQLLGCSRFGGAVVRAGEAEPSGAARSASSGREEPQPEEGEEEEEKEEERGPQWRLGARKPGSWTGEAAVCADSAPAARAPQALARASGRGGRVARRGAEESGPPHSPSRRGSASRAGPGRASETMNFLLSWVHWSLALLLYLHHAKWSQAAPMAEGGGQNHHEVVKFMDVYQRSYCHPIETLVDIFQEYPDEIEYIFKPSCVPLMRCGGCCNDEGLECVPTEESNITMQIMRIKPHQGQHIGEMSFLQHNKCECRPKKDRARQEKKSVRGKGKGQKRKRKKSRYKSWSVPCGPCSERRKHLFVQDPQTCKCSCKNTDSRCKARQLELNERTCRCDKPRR

[3] = biological target: Fibroblast growth factor 2 (Homo sapiens, UniProt P09038); experiment: Binding affinity to FGF2 by surface plasmon-based solution affinity assay
Chain of Fibroblast growth factor 2 (P09038 143-288 limits assumed): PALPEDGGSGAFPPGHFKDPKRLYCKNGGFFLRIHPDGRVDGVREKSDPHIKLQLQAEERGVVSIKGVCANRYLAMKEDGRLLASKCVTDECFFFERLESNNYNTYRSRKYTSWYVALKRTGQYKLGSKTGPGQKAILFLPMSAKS
Procedure, shortened: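 Surface plasmon resonance solution affinity assay on heparin-coated CM4 chips. FGF-2 binding run in HBS-EP containing 300 mM NaCl. Kd is the mean of at least duplicate measurements ± SD.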

[4] = biological target: Fibroblast growth factor 1 (Homo sapiens, UniProt P05230); experiment: Binding affinity to FGF1 by surface plasmon-based solution affinity assay
Chain of Fibroblast growth factor 1 (P05230 whole entry): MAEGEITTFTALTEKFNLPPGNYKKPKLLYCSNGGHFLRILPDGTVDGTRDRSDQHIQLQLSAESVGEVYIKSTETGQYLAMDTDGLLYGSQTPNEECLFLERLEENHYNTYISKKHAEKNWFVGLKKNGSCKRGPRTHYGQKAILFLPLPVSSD
Procedure, shortened: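 Surface plasmon resonance solution affinity assay on heparin-coated CM4 chips. Buffer: HBS-EP (10 mM HEPES pH 7.4, 150 mM NaCl, 3.0 mM EDTA, 0.005% polysorbate 20). Kd is the mean of at least duplicate measurements ± SD.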

Ki [1]: 240 nM | Kd [2]: 2.2 nM | Kd [3]: 61 nM | Kd [4]: 0.24 nM
Structure (SMILES): O=P(O)(O)OC[C@H]1O[C@H](O[C@@H]2[C@H](OS(=O)(=O)O)[C@@H](O[C@@H]3[C@H](OS(=O)(=O)O)[C@@H](O[C@@H]4[C@H](OS(=O)(=O)O)[C@@H](O[C@@H]5[C@@H](OS(=O)(=O)O)O[C@H](COS(=O)(=O)O)[C@@H](OS(=O)(=O)O)[C@@H]5OS(=O)(=O)O)O[C@H](COS(=O)(=O)O)[C@H]4OS(=O)(=O)O)O[C@H](COS(=O)(=O)O)[C@H]3OS(=O)(=O)O)O[C@H](COS(=O)(=O)O)[C@H]2OS(=O)(=O)O)[C@@H](OS(=O)(=O)O)[C@@H](OS(=O)(=O)O)[C@@H]1OS(=O)(=O)O [PI-88]
